ChEMBL document CHEMBL1154512, “PA-824 kills nonreplicating Mycobacterium tuberculosis by intracellular NO release” (2008)
Calls of active or inactive are those of the source. The rule behind the calls is not given here.

Tests used:
[1] = tested on: Mycobacterium tuberculosis; assay: Induction of nitrous acid production in NRP2 phase Mycobacterium bovis BCG assessed as ratio of Vmax to Km under hypoxic non replicating condition; type: functional, variant bovis BCG
Procedure, shortened: (§1)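 NO release measured inside BCG cells preloaded with the NO-specific fluorescent probe DAF-FM diacetate and then treated with compound. Fluorescence (RFU) followed over time. Rate expressed as apparent Vmax/Km, i.e. RFU per hour divided by an intracellularly measured Km (RFU hr–1 μM–1).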

[2] = tested on: Mycobacterium tuberculosis; assay: Induction of nitrous acid production in NRP2 phase Mycobacterium bovis BCG at 1.85 uM to 100 uM after 2 days under hypoxic non replicating condition in presence of DAF-FM diacetate; type: functional, organism-based; conditions: variant bovis BCG
[3] = tested on: Mycobacterium tuberculosis; assay: Induction of nitrous acid production in NRP2 phase Mycobacterium bovis BCG under aerobic condition in presence of DAF-FM diacetate; type: functional, organism-based; conditions: variant bovis BCG; procedure, shortened: as §1
[4] = tested on: Mycobacterium tuberculosis; assay: Induction of nitrous acid production in NRP2 phase Mycobacterium bovis BCG at 20 uM by fluorescence quenching measurement in presence of C-PTIO; type: functional, organism-based; conditions: variant bovis BCG
Procedure, shortened: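 BCG cells preloaded with DAF-FM diacetate were treated with 20 μM nitroimidazole in the presence of increasing concentrations of the NO scavenger C-PTIO. NO read as fluorescence. Three independent replicates, error as SD.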

## O=[N+]([O-])c1cn2c(n1)OC[C@@H](NCCCCc1ccc(OC(F)(F)F)cc1)C2
[1]
  Ratio: 71.6

## O=[N+]([O-])c1cn2c(n1)OC[C@@H](OCc1ccc(OC(F)(F)F)cc1)C2 [PRETOMANID]
[2]
  Activity: Active
[3]
  Activity: Active
[4]
  Activity: inactive
[1]
  Ratio: 12.5

## O=[N+]([O-])c1cn2c(n1)OC[C@@H](NCc1ccc(OC(F)(F)F)cc1)C2
[1]
  Ratio: 10.1

## O=[N+]([O-])c1cn2c(n1)NC[C@@H](OCc1ccc(OC(F)(F)F)cc1)C2
[1]
  Ratio: 4.8

## O=[N+]([O-])c1cn2c(n1)OC[C@@H](NCCCc1ccc(OC(F)(F)F)cc1)C2
[1]
  Ratio: 60.1

## CCCCc1ccc(CN[C@@H]2COc3nc([N+](=O)[O-])cn3C2)cc1
[1]
  Ratio: 4.7

## O=[N+]([O-])c1cn2c(n1)OC[C@@H](NCCc1ccc(OC(F)(F)F)cc1)C2
[1]
  Ratio: 28.7

## O=[N+]([O-])c1cn2c(n1)OC[C@@H](NCc1ccc(OCc3ccc(OC(F)(F)F)cc3)cc1)C2
[1]
  Ratio: 76.9
